The values below come from article PMC8756568 (ACS Omega, 2021).

Assay [1] concerns Huh-7 cells. The assay can be described thus: cellular uptake in Huh-7 cells. The class given is cell-based, human. The note with it: n = 3. Put shortly: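 Huh-7 cells were seeded at 1×10^5 per well in DMEM/10% FBS. Radiolabeled tracer (740 KBq/1 mL medium) was added, with incubation at 37 or 4 °C for 5, 10, 20, 40, 60 and 80 min. Cells were washed three times with cold PBS and lysed in 0.5 M NaOH. Lysate radioactivity was gamma-counted.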

In assay [2] the test system is B16F10 cells. The assay is described as follows: cellular internalization in B16F10 cells. The note with it: n = 3. The class given is cell-based, mouse.

In the case of “NODAGA-Ahx-CWRLRWHSPLKGM-OH [[^64Cu]CM-3]”, the “in vitro cellular internalization” value in assay [1] and in assay [2] was “weaker binding” each time.
